Data set [1] has as its target T1, Signal transducer and activator of transcription 5B (Homo sapiens, UniProt P51692).
T1 sequence (P51692 whole entry): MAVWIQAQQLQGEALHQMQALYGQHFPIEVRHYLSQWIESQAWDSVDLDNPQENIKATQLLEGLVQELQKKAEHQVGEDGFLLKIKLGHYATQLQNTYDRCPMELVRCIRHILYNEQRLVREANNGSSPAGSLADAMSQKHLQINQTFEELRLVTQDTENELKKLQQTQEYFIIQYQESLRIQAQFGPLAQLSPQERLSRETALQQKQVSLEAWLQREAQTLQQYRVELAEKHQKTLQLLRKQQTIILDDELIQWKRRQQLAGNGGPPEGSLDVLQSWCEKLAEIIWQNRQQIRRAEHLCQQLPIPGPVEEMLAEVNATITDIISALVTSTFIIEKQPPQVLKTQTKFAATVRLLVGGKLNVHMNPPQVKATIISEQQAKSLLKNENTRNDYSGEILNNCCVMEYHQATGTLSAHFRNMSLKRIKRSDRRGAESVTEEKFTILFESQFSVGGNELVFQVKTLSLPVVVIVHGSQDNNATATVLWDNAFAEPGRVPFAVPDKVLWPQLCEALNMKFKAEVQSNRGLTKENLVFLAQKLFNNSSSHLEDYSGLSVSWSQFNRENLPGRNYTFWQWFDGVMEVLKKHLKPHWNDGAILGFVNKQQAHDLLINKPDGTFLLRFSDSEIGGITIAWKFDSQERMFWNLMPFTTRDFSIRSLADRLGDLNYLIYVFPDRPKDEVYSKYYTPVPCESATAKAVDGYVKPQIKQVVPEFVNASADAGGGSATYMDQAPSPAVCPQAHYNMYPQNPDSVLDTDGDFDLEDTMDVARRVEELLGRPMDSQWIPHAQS
The data set is described as follows: Inhibition of STAT5B SH2 domain (unknown origin)-5-FAM-GpYLVLDKW interaction compound treated for 15 mins by fluorescent polarization assay. In a few lines: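 Fluorescence polarization used STAT5B SH2 domain bound to the fluorescein-labelled phosphopeptide 5-FAM-GpYLVDKW, with inhibitor tested up to 100 μM. Polarization was read every 15 min over 1 h to confirm the probe stayed bound and to pick the time of maximal change. Ki values were derived from the data.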

Data set [2] concerns K562. As to the kind of experiment: Cytotoxicity against human K562 cells assessed as reduction in cell viability after 72 hrs by CellTiter-Blue assay. It counts as functional, cell-based. Particulars: K562, 72 h. In a few lines:
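K562 (Bcr-Abl) and MV-4;11 (FLT3-ITD) leukemia cells were exposed to inhibitor over 0.78–50 μM for 72 h. Viability was read by CellTiter-Blue and IC50 taken from the dose series.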
A general note: The colour change of resazurin is a common sign of viable cells or microbes.

Data set [3] addresses Signal transducer and activator of transcription 3 (Homo sapiens) (UniProt P40763). Particulars: MDA-MB-231, 15 uM.
Data set [4] concerns the target Tyrosine-protein kinase ABL1 (Homo sapiens) (UniProt P00519). As to the kind of experiment: Inhibition of ABL (unknown origin).
The subject of data set [5] is K562. As to the kind of experiment: Effect on total STAT5 level in human K562 cells at 15 uM after 5 hrs by Western blotting. The format is functional, cell-based. In outline: (§1)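 K562 cells were treated for 5 h across a dose range, then harvested. Immunoblots probed phospho-STAT5 (Y694), total STAT5 and cleaved PARP-1.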
The test system of data set [6] is MDA-MB-231. The data set is described as follows: Effect on total STAT5 level in human MDA-MB-231 cells at 15 uM after 5 hrs by Western blotting. It counts as functional, cell-based. In a few lines: (§2)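 MDA-MB-231 breast cancer cells carry high pSTAT3 and negligible pSTAT5. They were treated up to 20 μM and immunoblotted for pSTAT3, total STAT3 and total STAT5.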
(In western blotting, separated proteins are transferred to a membrane and probed.)

Data set [7] deals with K562. As to the kind of experiment: Inhibition of STAT5 phosphorylation at Y694 residue in human K562 cells after 5 hrs by Western blotting. The format is cell-based. In outline:
as §1

Data set [8] concerns K562. The data set is described as follows: Inhibition of STAT5 phosphorylation at Y694 residue in human K562 cells assessed as decreases in MCL-1 expression at 15 uM after 24 hrs by Western blotting. The format is cell-based. In outline: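 K562 cells were exposed to 15 μM for 24 h. Lysates were immunoblotted for cleaved PARP-1, cleaved caspase-3 and MCL-1.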
In another data set the target is JAK2/JAK1 (Homo sapiens) (UniProt P23458+O60674). As to the kind of experiment: Inhibition of JAK1/2 (unknown origin). The format is protein-complex assay.
The next data set deals with MV4-11. As to the kind of experiment: Cytotoxicity against human MV4-11 cells assessed as reduction in cell viability after 72 hrs by CellTiter-Blue assay. Particulars: MV4-11, 72 h.
The test system of data set [9] is MDA-MB-231. As to the kind of experiment: Effect on total STAT3 level in human MDA-MB-231 cells at 15 uM after 5 hrs by Western blotting. The format is functional, cell-based. In a few lines:
as §2

Data set [10] can be described thus: Cytotoxicity against human CD34-positive umbilical cord cells assessed as reduction in cell viability at 10 uM after 72 hrs by CellTiter-Blue assay. It counts as cell-based. In a few lines: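 Healthy human CD34+ umbilical cord cells received a single 10 μM dose, with MV4;11 cells run alongside. Cell viability was then measured.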
For data set [11], the target named is Receptor-type tyrosine-protein kinase FLT3 (Homo sapiens) (UniProt P36888). The data set is described as follows: Inhibition of FLT3 (unknown origin).
Data set [12] deals with K562. As to the kind of experiment: Inhibition of STAT5 phosphorylation at Y694 residue in human K562 cells assessed as decreases in MYC expression after 5 hrs by Western blotting. It counts as cell-based. In a few lines: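 K562 cells were dosed for 5 h at the same concentrations used for pSTAT5 inhibition. MYC protein was followed by immunoblot.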
Data set [13] concerns the target T1, Signal transducer and activator of transcription 5B. As to the kind of experiment: Binding affinity to full-length His-tagged STAT5B (unknown origin) by surface plasmon resonance assay. Background: Surface plasmon resonance follows binding to a sensor surface in real time, without labels.
Data set [14] has as its system K562. As to the kind of experiment: Inhibition of STAT5 phosphorylation at Y694 residue in human K562 cells at 10 uM after 5 hrs by Western blotting. It counts as cell-based. In a few lines:
as §1

This is an account of results in ChEMBL document CHEMBL3352760, “Nanomolar-Potency Small Molecule Inhibitor of STAT5 Protein” (ACS Med Chem Lett, 2014).

Active and inactive are the calls of the source. No cut-off for these calls is given here.

Tyrosine-protein kinase ABL1 (Homo sapiens), sequence (P00519 whole entry): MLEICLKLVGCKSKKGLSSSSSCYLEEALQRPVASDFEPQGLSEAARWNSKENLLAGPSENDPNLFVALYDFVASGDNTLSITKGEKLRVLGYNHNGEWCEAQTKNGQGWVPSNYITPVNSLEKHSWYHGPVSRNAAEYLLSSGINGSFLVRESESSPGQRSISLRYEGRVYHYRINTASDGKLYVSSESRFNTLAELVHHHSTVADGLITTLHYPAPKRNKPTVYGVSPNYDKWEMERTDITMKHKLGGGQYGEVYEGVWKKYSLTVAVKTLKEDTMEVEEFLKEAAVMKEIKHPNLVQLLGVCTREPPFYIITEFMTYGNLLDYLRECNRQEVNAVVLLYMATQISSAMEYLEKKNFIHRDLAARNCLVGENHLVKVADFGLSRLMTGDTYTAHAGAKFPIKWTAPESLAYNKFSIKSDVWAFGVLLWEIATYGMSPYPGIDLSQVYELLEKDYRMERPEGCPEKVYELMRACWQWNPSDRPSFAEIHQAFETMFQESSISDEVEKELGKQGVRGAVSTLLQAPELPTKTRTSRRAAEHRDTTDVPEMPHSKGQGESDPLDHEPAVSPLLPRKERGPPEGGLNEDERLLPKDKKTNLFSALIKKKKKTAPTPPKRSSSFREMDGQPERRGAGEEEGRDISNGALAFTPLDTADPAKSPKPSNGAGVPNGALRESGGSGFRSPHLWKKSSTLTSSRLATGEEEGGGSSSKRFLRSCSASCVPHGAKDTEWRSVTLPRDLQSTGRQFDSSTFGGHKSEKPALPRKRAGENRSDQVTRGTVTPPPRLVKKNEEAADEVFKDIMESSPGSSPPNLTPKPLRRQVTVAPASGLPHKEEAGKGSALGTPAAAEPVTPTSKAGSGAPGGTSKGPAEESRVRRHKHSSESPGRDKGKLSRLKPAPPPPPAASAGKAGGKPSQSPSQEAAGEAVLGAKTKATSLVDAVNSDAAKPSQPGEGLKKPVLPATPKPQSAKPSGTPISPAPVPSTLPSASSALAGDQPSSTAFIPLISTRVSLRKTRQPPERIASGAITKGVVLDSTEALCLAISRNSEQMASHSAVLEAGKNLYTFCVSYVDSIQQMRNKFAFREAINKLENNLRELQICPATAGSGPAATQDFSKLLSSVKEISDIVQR
Signal transducer and activator of transcription 3 (Homo sapiens), sequence (P40763 whole entry): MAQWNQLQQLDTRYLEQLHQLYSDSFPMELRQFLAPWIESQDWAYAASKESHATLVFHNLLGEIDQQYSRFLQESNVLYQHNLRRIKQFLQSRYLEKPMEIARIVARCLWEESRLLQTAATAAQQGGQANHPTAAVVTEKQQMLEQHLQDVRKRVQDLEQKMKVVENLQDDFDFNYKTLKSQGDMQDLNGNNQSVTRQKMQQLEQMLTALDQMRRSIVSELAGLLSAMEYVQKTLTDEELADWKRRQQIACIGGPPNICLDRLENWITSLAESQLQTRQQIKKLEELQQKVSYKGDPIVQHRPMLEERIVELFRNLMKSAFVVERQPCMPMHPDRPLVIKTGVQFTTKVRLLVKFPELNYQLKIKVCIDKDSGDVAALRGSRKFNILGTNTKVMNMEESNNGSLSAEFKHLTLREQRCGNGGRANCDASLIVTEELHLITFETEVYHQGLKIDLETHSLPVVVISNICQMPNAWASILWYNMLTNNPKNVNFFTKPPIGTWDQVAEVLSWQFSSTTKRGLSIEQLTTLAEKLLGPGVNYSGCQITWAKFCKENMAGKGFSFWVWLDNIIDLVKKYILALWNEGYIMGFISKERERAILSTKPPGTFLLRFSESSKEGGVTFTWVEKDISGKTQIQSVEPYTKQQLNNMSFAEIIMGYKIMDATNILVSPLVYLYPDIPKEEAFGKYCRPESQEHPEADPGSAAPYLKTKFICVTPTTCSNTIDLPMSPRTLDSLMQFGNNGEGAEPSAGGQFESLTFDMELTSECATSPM
Receptor-type tyrosine-protein kinase FLT3 (Homo sapiens), sequence (P36888 whole entry): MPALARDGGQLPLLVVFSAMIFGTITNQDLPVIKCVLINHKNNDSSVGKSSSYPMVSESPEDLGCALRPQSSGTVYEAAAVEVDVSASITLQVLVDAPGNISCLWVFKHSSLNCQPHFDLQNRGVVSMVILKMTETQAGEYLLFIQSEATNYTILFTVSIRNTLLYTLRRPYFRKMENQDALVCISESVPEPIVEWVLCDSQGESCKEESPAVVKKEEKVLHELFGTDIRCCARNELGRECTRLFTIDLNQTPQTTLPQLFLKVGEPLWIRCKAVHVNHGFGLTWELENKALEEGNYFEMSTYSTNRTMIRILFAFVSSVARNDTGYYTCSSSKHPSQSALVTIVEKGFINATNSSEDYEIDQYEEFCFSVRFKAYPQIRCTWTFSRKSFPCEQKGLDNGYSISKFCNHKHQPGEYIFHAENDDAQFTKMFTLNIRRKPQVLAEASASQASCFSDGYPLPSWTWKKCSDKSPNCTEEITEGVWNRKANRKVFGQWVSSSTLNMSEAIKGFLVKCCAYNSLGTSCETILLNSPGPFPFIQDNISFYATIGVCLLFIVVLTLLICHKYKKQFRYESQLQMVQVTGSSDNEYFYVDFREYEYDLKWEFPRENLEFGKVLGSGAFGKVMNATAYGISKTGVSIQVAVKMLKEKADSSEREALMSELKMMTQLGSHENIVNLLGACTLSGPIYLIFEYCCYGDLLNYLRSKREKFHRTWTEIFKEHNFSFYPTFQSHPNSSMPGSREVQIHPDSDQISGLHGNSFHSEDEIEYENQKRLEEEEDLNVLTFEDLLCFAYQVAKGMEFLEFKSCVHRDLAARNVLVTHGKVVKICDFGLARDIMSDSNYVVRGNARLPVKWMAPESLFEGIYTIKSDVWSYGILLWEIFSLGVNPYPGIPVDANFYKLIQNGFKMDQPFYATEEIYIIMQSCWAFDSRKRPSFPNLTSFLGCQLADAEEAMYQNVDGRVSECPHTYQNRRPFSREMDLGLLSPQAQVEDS

Broadly, the Ki is the dissociation constant of the complex between target and ligand, obtained from inhibition or displacement. A high value points to a looser hold on the target. The compound `Cc1cc(C)c(S(=O)(=O)N(C)CC(=O)N(Cc2ccc(F)cc2)c2ccc(C(=O)O)c(O)c2)c(C)c1` gave a Ki in data set [1] of more than 60 µM.

In turn, `Cc1cc(C)c(S(=O)(=O)N(C)CC(=O)N(Cc2ccccc2)c2ccc(C(=O)O)c(O)c2)c(C)c1` gave a Ki in data set [1] of more than 60 µM. Still for that read-out and setting: in the case of `CN(CC(=O)N(CC1CCCO1)c1ccc(C(=O)O)c(O)c1)S(=O)(=O)c1c(F)c(F)c(F)c(F)c1F` (stereo unspecified) it was more than 60 µM; in that of `Cc1ccc(CN(C(=O)CN(C)S(=O)(=O)c2c(F)c(F)c(F)c(F)c2F)c2ccc(C(=O)O)c(O)c2)cc1`, more than 60 µM; in that of `Cc1cc(C)c(S(=O)(=O)N(C)CC(=O)N(CC23CCC(CC2)C3)c2ccc(C(=O)O)c(O)c2)c(C)c1`, more than 60 µM.

The IC50 is the concentration that gives 50% inhibition. In turn, `CN(CC(=O)N(Cc1ccc2ccccc2c1)c1ccc(C(=O)O)c(O)c1)S(=O)(=O)c1c(F)c(F)c(F)c(F)c1F` gave a Ki in data set [1] of 12.4 µM. The IC50 with K562 [2] came out at 3 µM. Consider `CN(CC(=O)N(Cc1nccn1C)c1ccc(C(=O)O)c(O)c1)S(=O)(=O)c1c(F)c(F)c(F)c(F)c1F`, for which the Ki in [1] was more than 60 µM.

Turning to `CN(CC(=O)N(Cc1ccc(C(C)(C)C)cc1)c1ccc(C(=O)O)c(O)c1)S(=O)(=O)c1c(F)c(F)c(F)c(F)c1F`, the Ki in [1] is more than 60 µM. Still for that read-out and setting: in the case of `Cc1ccc(CN(C(=O)CN(C)S(=O)(=O)c2c(C)cc(C)cc2C)c2ccc(C(=O)O)c(O)c2)cc1` it was more than 60 µM.

Regarding `CN(CC(=O)N(Cc1ccc(F)cc1)c1ccc(C(=O)O)c(O)c1)S(=O)(=O)c1c(F)c(F)c(F)c(F)c1F`, in data set [1], the Ki was more than 60 µM. On the same count and under the same terms, in the case of `Cc1cc(C)c(S(=O)(=O)N(C)CC(=O)N(CC2CCCO2)c2ccc(C(=O)O)c(O)c2)c(C)c1` (stereo unspecified) it was more than 60 µM. Turning to `Cc1cc(C)c(S(=O)(=O)N(CC(=O)N(Cc2cc(C(C)(C)C)cc(C(C)(C)C)c2)c2ccc(C(=O)O)c(O)c2)Cc2ccc(Cl)cc2)c(C)c1`, the IC50 with K562 [2] turned out to be 3 µM. In data set [1], `Cc1cc(C)c(S(=O)(=O)N(C)CC(=O)N(Cc2cc(C(C)(C)C)cc(C(C)(C)C)c2)c2ccc(C(=O)O)c(O)c2)c(C)c1` returned a Ki of 4.77 µM. In the data set on K562 [2], the IC50 turned out to be 3 µM. As for `CN(CC(=O)N(CC12CCC(CC1)C2)c1ccc(C(=O)O)c(O)c1)S(=O)(=O)c1c(F)c(F)c(F)c(F)c1F`, in data set [1], the Ki is more than 60 µM.

Regarding `CN(CC(=O)N(Cc1cc(C(C)(C)C)cc(C(C)(C)C)c1)c1ccc(C(=O)O)c(O)c1)S(=O)(=O)c1c(F)c(F)c(F)c(F)c1F`, the affinity in data set [1] corresponds to a Ki of 11.5 µM. The IC50 in the data set on K562 [2] came out at 3 µM. As to `CN(CC(=O)N(Cc1ccccc1)c1ccc(C(=O)O)c(O)c1)S(=O)(=O)c1c(F)c(F)c(F)c(F)c1F`, the Ki in data set [1] is more than 60 µM.

The compound `CN(CC(=O)N(Cc1cccs1)c1ccc(C(=O)O)c(O)c1)S(=O)(=O)c1c(F)c(F)c(F)c(F)c1F` returned a Ki in [1] of more than 60 µM. Consider `Cc1cc(C)c(S(=O)(=O)N(CC(=O)N(Cc2ccc3ccccc3c2)c2ccc(C(=O)O)c(O)c2)Cc2ccc(Cl)cc2)c(C)c1`, for which, in the data set on K562 [2], the IC50 was 3 µM. As for `O=C(O)c1ccc(N(Cc2ccc3ccccc3c2)C(=O)CN(Cc2ccc(Cl)cc2)S(=O)(=O)c2c(F)c(F)c(F)c(F)c2F)cc1O`, in the data set on K562 [2], the IC50 came to 3 µM. On to `Cc1cc(C)c(S(=O)(=O)N(C)CC(=O)N(CC2CC2)c2ccc(C(=O)O)c(O)c2)c(C)c1`, for which the Ki in data set [1] is more than 60 µM. In [1], `Cc1cc(C)c(S(=O)(=O)N(C)CC(=O)N(Cc2cccs2)c2ccc(C(=O)O)c(O)c2)c(C)c1` had a Ki of more than 60 µM. Same read-out and setting: in the case of `CN(CC(=O)N(CC1CC1)c1ccc(C(=O)O)c(O)c1)S(=O)(=O)c1c(F)c(F)c(F)c(F)c1F` it was more than 60 µM.

`Cc1cc(C)c(S(=O)(=O)N(C)CC(=O)N(Cc2ccc3ccccc3c2)c2ccc(C(=O)O)c(O)c2)c(C)c1` showed a Ki in data set [1] of 6.62 µM. In addition, in the data set on K562 [2], the IC50 worked out at 3 µM. The Kd is a measure of binding affinity in units of concentration. For the compound `CC(C)(C)c1cc(CN(C(=O)CN(Cc2ccc(Cl)cc2)S(=O)(=O)c2c(F)c(F)c(F)c(F)c2F)c2ccc(C(=O)O)c(O)c2)cc(C(C)(C)C)c1`, the inhibition entry (in data set [3]; in [4]; on JAK2/JAK1 (Homo sapiens); in data set [11]) was “inactive” each time. For the same compound, the outcome in the data set on K562 [5], in the data set with MDA-MB-231 [6] and in the data set with MDA-MB-231 [9] was inactive. The inhibition result with K562 [7] and in the data set on K562 [12] was “Dose-dependent effect” each time. Further, the inhibition result with K562 [8] and in the data set with K562 [14] was “Active” throughout. For the same compound, the IC50 was 3 µM in the data set with K562 [2] and 3.5 µM in the data set on MV4-11. Moreover, the Activity entry in data set [10] is “Non-toxic”. Moreover, the Kd in data set [13] turned out to be 0.042 µM. The compound `Cc1cc(C)c(S(=O)(=O)N(C)CC(=O)N(Cc2ccc(C(C)(C)C)cc2)c2ccc(C(=O)O)c(O)c2)c(C)c1` registered a Ki in data set [1] of more than 60 µM. For `Cc1cc(C)c(S(=O)(=O)N(C)CC(=O)N(Cc2c(F)c(F)c(F)c(F)c2F)c2ccc(C(=O)O)c(O)c2)c(C)c1`, in data set [1], the Ki is more than 60 µM. Still for that read-out and setting: in the case of `Cc1cc(C)c(S(=O)(=O)N(C)CC(=O)N(Cc2nccn2C)c2ccc(C(=O)O)c(O)c2)c(C)c1` it was more than 60 µM.

Take `CN(CC(=O)N(Cc1c(F)c(F)c(F)c(F)c1F)c1ccc(C(=O)O)c(O)c1)S(=O)(=O)c1c(F)c(F)c(F)c(F)c1F`: in data set [1], the Ki was more than 60 µM.
